In ChEMBL document CHEMBL3045866, “A novel family of insect-selective peptide neurotoxins targeting insect large-conductance calcium-activated K+ channels isolated from the venom of the theraphosid spider Eucratoscelus constrictus” (Mol Pharmacol, 2011):
Activity calls are given as the source filed them. The calls are words filed in the database; no cut-off is given here. Bridge positions count the residues as written; N and C are the ends. Peptide text beside a SMILES is read from it.

Key:
[1] = target: Voltage-gated sodium channel Nav1 alpha subunit (Periplaneta americana) (UniProt D0E0C1); assay: Inhibition of Nav channel in Periplaneta americana (American cockroach) DUM neurons assessed as effect on voltage-dependent activation at 330 nM measured at holding potential -90 mV depolarised to +70 mV with 10 mV increments for 10 min by whole cell patch clamp assay
Method in brief: (§1)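 Whole-cell voltage clamp of TTX-sensitive Na+ current in DUM neurons isolated from adult cockroaches and kept no longer than 24 h at 30°C. Bath (mM): NaCl 80, CsCl 5, CaCl2 1.8, TEA-Cl 50, 4-AP 5, HEPES 10, NiCl2 0.1, CdCl2 1, pH 7.4. Vh -90 mV; test pulse to -10 mV, or steps to +70 mV in 10-mV increments at 0.1 Hz. P-P/4 leak subtraction; 20–23°C.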

[2] = target: Voltage-dependent calcium channel alpha-1 subunit (Blattella germanica) (UniProt O18323); assay: Inhibition of mid-low voltage activated Cav channel in Periplaneta americana (American cockroach) DUM neurons assessed as effect on voltage-dependent activation at 330 nM measured at holding potential -90 mV depolarized to +70 mV with 10 mV increments after 10 min by whole cell patch clamp assay
Method in brief: (§2)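 Ba2+ currents through M-LVA and HVA Cav channels recorded by whole-cell clamp in cockroach DUM neurons at 20–23°C. Toxin applied for 10 min via a perfusion needle. Peak IBa measured relative to control. For activation, steps from Vh -90 mV to +70 mV in 10-mV increments at 0.1 Hz. P-P/4 leak subtraction; n = 3.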

[3] = Reversible inhibition of Potassium channel Kv in Periplaneta americana (American cockroach) DUM neurons at 330 nM measured at holding potential -90 mV depolarized to +30 mV after 10 min by whole cell patch clamp assay relative to control
[4] = target: Voltage-dependent calcium channel alpha-1 subunit (Blattella germanica) (UniProt O18323); assay: Inhibition of voltage-gated calcium channel Cav-mediated fast-transient current in Periplaneta americana (American cockroach) DUM neurons assessed as measured at holding potential -80 mV depolarized to +40 mV after 10 min by whole cell patch clamp assay in presence of CdCl2
Method in brief: (§3)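 BK(Ca) current in DUM neurons with 5 mM 4-AP in the bath. Toxin perfused for 10 min or to equilibrium; then 1 mM CdCl2 plus 30 nM ChTx added, and the residual current subtracted. 100-ms steps from Vh -80 mV to +30 mV, or to +40 mV in 10-mV increments for I–V. Peak (fast-transient) and 100-ms (late) amplitudes measured. IC50 from logistic fit; n = 3–6.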

[5] = Inhibition of transient A type potassium channel IK(A) in Periplaneta americana (American cockroach) DUM neurons at 330 nM measured at holding potential -90 mV depolarized to +30 mV after 10 min by whole cell patch clamp assay in presence of CdCl2 and ChTx
Gryllus bimaculatus [6] = assay: Neurotoxicity against third-instar nymph stage of Gryllus bimaculatus (cricket) assessed as paralysis at 1.1 nmol/g measured within 5 min; type: functional, organism-based
[7] = target: Voltage-dependent calcium channel alpha-1 subunit (Blattella germanica) (UniProt O18323); assay: Inhibition of high voltage activated Cav channel in Periplaneta americana (American cockroach) DUM neurons assessed as effect on voltage-dependent activation at 330 nM measured at holding potential -90 mV depolarized to +70 mV with 10 mV increments after 10 min by whole cell patch clamp assay; method in brief: as §2
Mus musculus [8] = assay: Neurotoxicity against Mus musculus C57BL/6 (mouse) assessed as effect on posture at 500 pmol, icv; type: toxicity, organism-based; conditions: in vivo, icv_or_intrathecal
Method in brief: (§4)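 Female C57BL/6 mice (~20 g) lightly anesthetized with diethylether. 5 µl of sample in BSA solution injected into the left cerebral ventricle. Posture, behavior and neurotoxic signs observed; n = 2.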

Gryllus bimaculatus [9] = assay: Neurotoxicity against third-instar nymph stage of Gryllus bimaculatus (cricket) assessed as mortality at 1.1 nmol/g measured at 15 min; type: functional, organism-based
[10] = Inhibition of transient A type potassium channel IK(A) in Periplaneta americana (American cockroach) DUM neurons assessed as effect on voltage-dependent activation at 330 nM measured at holding potential -90 mV depolarized to +40 mV with 100 ms increments after 10 min by whole cell patch clamp …
Mus musculus [11] = assay: Neurotoxicity against Mus musculus C57BL/6 (mouse) assessed as effect on behaviour at 500 pmol, icv; type: toxicity, organism-based; conditions: in vivo, icv_or_intrathecal; method in brief: as §4
[12] = target: Voltage-dependent calcium channel alpha-1 subunit (Blattella germanica) (UniProt O18323); assay: (§5) Inhibition of voltage-gated calcium channel Cav-mediated late-sustained current in Periplaneta americana (American cockroach) DUM neurons assessed as effect on voltage-dependent activation at 6 nM measured at holding potential -80 mV in 10 mV increments depolarized to +40 mV after 10 min by whole cell patch clamp assay in presence of CdCl2; method in brief: as §3
[13] = target: Voltage-dependent calcium channel alpha-1 subunit (Blattella germanica) (UniProt O18323); assay: as §5, with “fast-transient” for “late-sustained”; method in brief: as §3
[14] = target: Voltage-dependent calcium channel alpha-1 subunit (Blattella germanica) (UniProt O18323); assay: Inhibition of voltage-gated calcium channel Cav-mediated late-sustained current in Periplaneta americana (American cockroach) DUM neurons assessed as measured at holding potential -80 mV depolarized to +40 mV after 10 min by whole cell patch clamp assay in presence of CdCl2; method in brief: as §3
[15] = Inhibition of delayed rectifier potassium channel IK(DR) in Periplaneta americana (American cockroach) DUM neurons assessed as effect on voltage-dependent activation at 330 nM measured at holding potential -90 mV depolarized to +40 mV with 100 ms increments after 10 min by whole cell voltage clamp …
[16] = Inhibition of delayed rectifier potassium channel IK(DR) in Periplaneta americana (American cockroach) DUM neurons at 330 nM measured at holding potential -90 mV depolarized to +30 mV after 10 min by whole cell voltage clamp assay in presence of CdCl2 and ChTx relative to control
[17] = target: Voltage-gated sodium channel Nav1 alpha subunit (Periplaneta americana) (UniProt D0E0C1); assay: Inhibition of Nav channel in Periplaneta americana (American cockroach) DUM neurons assessed as remaining activity at 330 nM measured at holding potential -90 mV depolarized to -10 mV after 10 min by whole cell patch clamp assay relative to control; method in brief: as §1
[18] = target: Voltage-dependent calcium channel alpha-1 subunit (Blattella germanica) (UniProt O18323); assay: as §5, with “25” for “6”
[19] = target: Voltage-dependent calcium channel alpha-1 subunit (Blattella germanica) (UniProt O18323); assay: Inhibition of high voltage activated Cav channel in Periplaneta americana (American cockroach) DUM neurons assessed as reduction in barium current at 330 nM measured at holding potential -90 mV depolarized to +30 mV after 10 min by whole cell patch clamp assay relative to control; method in brief: as §2
[20] = target: Voltage-dependent calcium channel alpha-1 subunit (Blattella germanica) (UniProt O18323); assay: Inhibition of mid-low voltage activated Cav channel in Periplaneta americana (American cockroach) DUM neurons assessed as reduction in barium current at 330 nM measured at holding potential -90 mV depolarized to -20 mV after 10 min by whole cell patch clamp assay relative to control; method in brief: as §2
[21] = target: Voltage-dependent calcium channel alpha-1 subunit (Blattella germanica) (UniProt O18323); assay: as §5, with “fast-transient” for “late-sustained”, “25” for “6”; method in brief: as §3

Sequence of Voltage-dependent calcium channel alpha-1 subunit (Blattella germanica) (O18323 as listed by the source): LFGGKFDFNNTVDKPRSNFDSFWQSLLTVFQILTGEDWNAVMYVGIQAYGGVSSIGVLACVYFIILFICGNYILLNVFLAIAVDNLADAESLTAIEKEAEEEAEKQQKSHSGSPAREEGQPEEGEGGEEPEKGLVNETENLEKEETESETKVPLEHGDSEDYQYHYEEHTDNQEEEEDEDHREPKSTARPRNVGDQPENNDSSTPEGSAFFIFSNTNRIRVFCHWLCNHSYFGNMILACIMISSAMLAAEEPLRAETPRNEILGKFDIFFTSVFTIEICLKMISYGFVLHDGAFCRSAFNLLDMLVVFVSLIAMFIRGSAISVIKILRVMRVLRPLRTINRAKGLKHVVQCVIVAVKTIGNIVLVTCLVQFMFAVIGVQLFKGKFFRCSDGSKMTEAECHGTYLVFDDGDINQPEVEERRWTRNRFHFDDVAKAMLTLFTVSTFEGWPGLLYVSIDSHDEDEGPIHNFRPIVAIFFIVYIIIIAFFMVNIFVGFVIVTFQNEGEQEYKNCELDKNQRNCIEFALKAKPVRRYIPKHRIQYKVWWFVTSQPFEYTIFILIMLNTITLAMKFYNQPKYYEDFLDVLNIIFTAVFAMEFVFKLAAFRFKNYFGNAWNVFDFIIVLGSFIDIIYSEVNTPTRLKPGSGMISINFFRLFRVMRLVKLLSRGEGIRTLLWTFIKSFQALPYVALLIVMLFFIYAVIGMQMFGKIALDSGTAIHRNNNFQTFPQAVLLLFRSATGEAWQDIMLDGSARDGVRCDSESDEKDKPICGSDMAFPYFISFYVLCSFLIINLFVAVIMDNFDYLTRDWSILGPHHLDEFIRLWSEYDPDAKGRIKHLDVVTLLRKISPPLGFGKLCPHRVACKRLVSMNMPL
Sequence of Voltage-gated sodium channel Nav1 alpha subunit (Periplaneta americana) (D0E0C1 as listed by the source): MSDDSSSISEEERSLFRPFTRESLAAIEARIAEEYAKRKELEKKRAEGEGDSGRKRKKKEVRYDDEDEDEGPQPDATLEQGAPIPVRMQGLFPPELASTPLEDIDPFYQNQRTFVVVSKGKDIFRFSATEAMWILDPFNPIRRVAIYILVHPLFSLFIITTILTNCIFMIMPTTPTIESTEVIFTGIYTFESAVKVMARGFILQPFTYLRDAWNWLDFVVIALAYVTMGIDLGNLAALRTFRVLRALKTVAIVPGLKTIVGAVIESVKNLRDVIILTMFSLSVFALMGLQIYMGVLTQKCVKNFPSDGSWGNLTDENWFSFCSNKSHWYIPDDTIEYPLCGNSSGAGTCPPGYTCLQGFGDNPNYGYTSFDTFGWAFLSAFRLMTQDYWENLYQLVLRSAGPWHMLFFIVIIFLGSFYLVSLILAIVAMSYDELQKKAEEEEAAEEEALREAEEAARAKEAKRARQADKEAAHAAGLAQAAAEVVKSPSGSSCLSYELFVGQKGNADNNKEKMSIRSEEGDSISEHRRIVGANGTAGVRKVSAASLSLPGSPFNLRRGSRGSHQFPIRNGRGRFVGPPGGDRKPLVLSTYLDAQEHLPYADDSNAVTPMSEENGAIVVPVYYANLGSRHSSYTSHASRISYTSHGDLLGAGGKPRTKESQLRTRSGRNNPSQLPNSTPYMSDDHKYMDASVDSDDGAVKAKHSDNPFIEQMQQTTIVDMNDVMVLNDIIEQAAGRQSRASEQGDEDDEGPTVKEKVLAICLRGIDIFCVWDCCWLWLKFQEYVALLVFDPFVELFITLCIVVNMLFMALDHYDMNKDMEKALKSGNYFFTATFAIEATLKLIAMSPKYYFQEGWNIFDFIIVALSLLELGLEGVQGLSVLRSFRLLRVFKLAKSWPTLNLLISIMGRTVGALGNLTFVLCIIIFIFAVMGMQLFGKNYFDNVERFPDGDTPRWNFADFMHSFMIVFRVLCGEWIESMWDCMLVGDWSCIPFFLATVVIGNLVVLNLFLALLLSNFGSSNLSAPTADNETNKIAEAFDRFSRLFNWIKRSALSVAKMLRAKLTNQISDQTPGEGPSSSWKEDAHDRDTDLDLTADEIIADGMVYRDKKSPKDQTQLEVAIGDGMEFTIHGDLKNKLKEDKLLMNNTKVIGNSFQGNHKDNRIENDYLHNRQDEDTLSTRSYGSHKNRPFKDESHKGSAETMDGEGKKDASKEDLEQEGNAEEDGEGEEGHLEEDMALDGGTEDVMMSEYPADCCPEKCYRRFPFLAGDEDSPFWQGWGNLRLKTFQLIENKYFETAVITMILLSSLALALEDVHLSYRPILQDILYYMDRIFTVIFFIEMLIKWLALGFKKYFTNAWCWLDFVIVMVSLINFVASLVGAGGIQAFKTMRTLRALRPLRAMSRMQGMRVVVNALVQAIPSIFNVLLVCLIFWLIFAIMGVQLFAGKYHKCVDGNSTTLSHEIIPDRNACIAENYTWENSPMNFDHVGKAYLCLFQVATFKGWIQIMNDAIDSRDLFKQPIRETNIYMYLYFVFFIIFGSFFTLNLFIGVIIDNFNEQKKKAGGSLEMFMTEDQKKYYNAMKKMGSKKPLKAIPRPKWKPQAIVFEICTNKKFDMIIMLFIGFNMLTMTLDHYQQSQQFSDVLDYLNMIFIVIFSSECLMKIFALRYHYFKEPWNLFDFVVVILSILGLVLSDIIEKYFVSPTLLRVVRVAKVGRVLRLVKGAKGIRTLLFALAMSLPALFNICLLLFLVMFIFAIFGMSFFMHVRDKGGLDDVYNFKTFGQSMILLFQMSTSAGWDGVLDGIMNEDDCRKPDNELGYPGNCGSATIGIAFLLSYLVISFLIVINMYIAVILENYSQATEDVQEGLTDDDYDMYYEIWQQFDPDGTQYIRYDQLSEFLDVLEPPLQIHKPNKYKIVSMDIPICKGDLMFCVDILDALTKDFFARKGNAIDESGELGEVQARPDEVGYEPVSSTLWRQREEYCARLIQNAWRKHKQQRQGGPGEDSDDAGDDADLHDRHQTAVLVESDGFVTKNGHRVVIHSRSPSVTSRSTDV

SMILES | inhibition [1] | inhibition [2] | inhibition [3] | inhibition [4] | inhibition [5] | Activity (Gryllus bimaculatus [6]) | inhibition [7] | Activity (Mus musculus [8]) | Activity (Gryllus bimaculatus [9]) | inhibition [10] | Activity (Mus musculus [11]) | inhibition [14] | inhibition [15] | inhibition [16] | other results
CSCC[C@@H]1NC(=O)[C@H](CC(=O)O)NC(=O)[C@H](CCC(=O)O)NC(=O)[C@@H]2CSSC[C@H](NC(=O)[C@@H](N)Cc3ccc(O)cc3)C(=O)N[C@@H](CCC(N)=O)C(=O)N[C@@H](CCCCN)C(=O)N[C@@H](Cc3ccccc3)C(=O)N[C@@H](CC(C)C)C(=O)N[C@@H](Cc3c[nH]c4ccccc34)C(=O)N[C@@H]([C@@H](C)O)C(=O)N[C@H]3CSSC[C@H](NC(=O)[C@H](C(C)C)NC1=O)C(=O)N[C@@H](CCC(=O)O)C(=O)N[C@@H](CC(C)C)C(=O)N[C@@H](Cc1c[nH]c4ccccc14)C(=O)N[C@H](C(=O)N[C@@H](CCCCN)C(=O)N[C@@H](CC(C)C)C(=O)N[C@@H](CCC(=O)O)C(=O)N[C@@H](CCCCN)C(=O)O)CSSC[C@H](NC(=O)[C@H](CCCCN)NC(=O)[C@H](CCCNC(=N)N)NC(=O)[C@H](CCC(=O)O)NC(=O)[C@H]([C@@H](C)O)NC(=O)[C@H](CC(=O)O)NC3=O)C(=O)N2 (H-YCQKFLWTCDTERKCCEDMVCELWCKLEK-OH; disulfide 2-16, 9-21, 15-25) | inactive | inactive | Active | Dose-dependent effect | Active | Active | inactive | Non-toxic | Active | inactive | Non-toxic | Dose-dependent effect | inactive | 31% | inhibition [12]: inactive; inhibition [13]: inactive
CSCC[C@@H]1NC(=O)[C@H](CC(=O)O)NC(=O)[C@H](CCC(=O)O)NC(=O)[C@@H]2CSSC[C@H](NC(=O)[C@@H](N)Cc3ccc(O)cc3)C(=O)N[C@@H](CCC(N)=O)C(=O)N[C@@H](CCCCN)C(=O)N[C@@H](Cc3ccccc3)C(=O)N[C@@H](CC(C)C)C(=O)N[C@@H](Cc3c[nH]c4ccccc34)C(=O)N[C@@H]([C@@H](C)O)C(=O)N[C@H]3CSSC[C@H](NC(=O)[C@H](C(C)C)NC1=O)C(=O)N[C@@H](CCC(=O)O)C(=O)N[C@@H](CC(C)C)C(=O)N[C@@H](Cc1c[nH]c4ccccc14)C(=O)N[C@H](C(=O)N[C@@H](CCCCN)C(=O)N[C@@H](Cc1ccc(O)cc1)C(=O)N[C@@H](CCCCN)C(=O)N[C@@H](CCC(=O)O)C(=O)O)CSSC[C@H](NC(=O)[C@H](CCCCN)NC(=O)[C@H](CCCNC(=N)N)NC(=O)[C@H](CCC(=O)O)NC(=O)[C@H]([C@@H](C)O)NC(=O)[C@H](CC(=O)O)NC3=O)C(=O)N2 (H-YCQKFLWTCDTERKCCEDMVCELWCKYKE-OH; disulfide 2-16, 9-21, 15-25) | inactive | inactive | Active | Dose-dependent effect | inactive | Active | inactive | Non-toxic | Active | inactive | Non-toxic | Dose-dependent effect | inactive | inactive | Activity [17]: 92%; inhibition [18]: inactive; inhibition [19]: 7%; inhibition [20]: 10%; inhibition [21]: inactive
